Laboratory results published in ChEMBL document CHEMBL1128448, “Synthesis and antifungal activity of new azole derivatives containing an N-acylmorpholine ring” (1995).
In brackets after ≈: the same amount, converted by molar mass.

Tests used:
Mus sp. [1] = assay: In vivo evaluation of % survival rate after peroral administration on 3rd day at dose 0.5 mg/kg; type: functional; details: route oral
Candida albicans [2] = assay: Evaluation of […] antifungal activity against Candida albicans 60 by broth macro dilution method; type: functional
Method in brief: (§1)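 Yeast MIC and MFC by broth macrodilution per NCCLS M27-P in RPMI-1640 buffered with 0.165 M MOPS. Fluconazole in sterile water, other drugs in DMSO. C. parapsilosis ATCC 22019 is the reference strain in each run. MIC is the lowest concentration with turbidity ≤ the 80% inhibition standard. For MFC, 0.04 mL from clear tubes is plated on Sabouraud agar; MFC is the lowest concentration giving ≤1 colony.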

Cryptococcus neoformans [3] = assay: Evaluation of In vitro antifungal activity against Cryptococcus neoformans 87 by broth macro dilution method; type: functional; method in brief: as §1
Pichia kudriavzevii [4] = assay: Evaluation of In vitro antifungal activity against Candida krusei 70 by broth macro dilution method; type: functional; method in brief: as §1
Candida parapsilosis [5] = assay: Evaluation of In vitro antifungal activity against Candida parapsilosis ATCC 141095 by broth macro dilution method; type: functional; details: Lodderomyces parapsilosis; method in brief: as §1
Candida albicans [6] = assay: Evaluation of In vitro antifungal activity against Candida albicans 76 by broth macro dilution method; type: functional; method in brief: as §1
Mus sp. [7] = assay: In vivo evaluation of % survival rate after peroral administration on 9th day at dose 0.5 mg/kg; type: functional; details: Mus sp., po
Candida albicans [8] = assay: Evaluation of In vitro antifungal activity against Candida albicans 2.01 by broth macro dilution method; type: functional; method in brief: as §1
Mus musculus = assay: In vivo evaluation of % survival rate after peroral administration on 7th day at dose 0.5 mg/kg; type: functional; details: Mus musculus, po
Candida albicans [9] = assay: Evaluation of In vitro antifungal activity against Candida albicans C56 by broth macro dilution method; type: functional; method in brief: as §1
Candida albicans [10] = assay: Evaluation of In vitro antifungal activity against Candida albicans ATCC 10231 by broth macro dilution method; type: functional; method in brief: as §1
Trichophyton benhamiae = assay: In vitro evaluation of minimum inhibitory concentration against Trichophyton mentagrophytes 23; type: functional, Arthroderma benhamiae; details: Trichophyton benhamiae; read-out: MIC
Method in brief: (§2)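 Stocks are 800 μg/mL in 50% ethanol. Each plate gets 10 μL of inoculum at 10^5 cfu/mL. Incubation at 25 °C, 48 h for yeasts and 120 h for dermatophytes and molds. Organisms are ATCC strains or clinical isolates.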

Candida albicans [11] = assay: Evaluation of In vitro antifungal activity against Candida albicans 31 by broth macro dilution method; type: functional; method in brief: as §1
Nannizzia gypsea = assay: In vitro evaluation of minimum inhibitory concentration against Microsporum gypseum 22; type: functional; details: Nannizzia gypsea; read-out: MIC; method in brief: as §2
Cryptococcus neoformans [12] = assay: Evaluation of In vitro antifungal activity against Cryptococcus neoformans 74 by broth macro dilution method; type: functional; method in brief: as §1
Kluyveromyces marxianus [13] = assay: Evaluation of In vitro antifungal activity against yeasts by broth macro dilution method; type: functional; method in brief: as §1
Pichia kudriavzevii [14] = assay: Evaluation of In vitro antifungal activity against Candida krusei C64 by broth macro dilution method; type: functional; method in brief: as §1
Aspergillus fumigatus = assay: In vitro evaluation of minimum inhibitory concentration against Aspergillus fumigatus 33; type: functional; details: Aspergillus fumigatus; read-out: MIC; method in brief: as §2
Candida parapsilosis [15] = assay: Evaluation of In vitro antifungal activity against Candida parapsilosis 2.07 by broth macro dilution method; type: functional; details: Lodderomyces parapsilosis; method in brief: as §1
Mus sp. [16] = assay: In vivo evaluation of % survival rate after peroral administration on 7th day at dose 1 mg/kg; type: functional; details: Mus sp., po
Candida albicans [17] = assay: In vitro evaluation of minimum inhibitory concentration against Candida albicans 76; type: functional; details: Candida albicans; read-out: MIC; method in brief: as §2
Aspergillus niger = assay: In vitro evaluation of minimum inhibitory concentration against Aspergillus niger 18; type: functional; details: Aspergillus niger; read-out: MIC; method in brief: as §2
Pichia kudriavzevii [18] = assay: In vitro evaluation of minimum inhibitory concentration against Candida krusei 70; type: functional; details: Pichia kudriavzevii; read-out: MIC; method in brief: as §2
Microsporum canis = assay: In vitro evaluation of minimum inhibitory concentration against Microsporum canis 47; type: functional; details: Microsporum canis; read-out: MIC; method in brief: as §2
Mus sp. [19] = assay: In vivo evaluation of % survival rate after peroral administration on 3rd day at dose 1 mg/kg; type: functional; details: Mus sp., po
[20] = system: Meyerozyma guilliermondii; assay: Evaluation of In vitro antifungal activity against Candida guilliermondii 26 by broth macro dilution method; type: functional; method in brief: as §1
Trichophyton rubrum = assay: In vitro evaluation of minimum inhibitory concentration against Trichophyton rubrum 90; type: functional; details: Trichophyton rubrum; read-out: MIC; method in brief: as §2
Mus sp. [21] = assay: In vivo evaluation of % survival rate after peroral administration on 5th day at dose 0.5 mg/kg; type: functional; details: route oral
Mus sp. [22] = assay: In vivo evaluation of % survival rate after peroral administration on 5th day at dose 1 mg/kg; type: functional; details: Mus sp., po
Candida albicans [23] = assay: Evaluation of In vitro antifungal activity against Candida albicans 60 by broth macro dilution method
Candida parapsilosis [24] = assay: In vitro evaluation of minimum inhibitory concentration against Candida parapsilosis 61; type: functional; details: Lodderomyces parapsilosis; read-out: MIC; method in brief: as §2
Candida parapsilosis [25] = assay: Evaluation of In vitro antifungal activity against Candida parapsilosis C292 by broth macro dilution method; type: functional; details: Lodderomyces parapsilosis; method in brief: as §1
Nakaseomyces glabratus = assay: Evaluation of In vitro antifungal activity against Torulopsis glabrata 78 by broth macro dilution method; type: functional; method in brief: as §1
Aspergillus flavus = assay: In vitro evaluation of minimum inhibitory concentration against Aspergillus flavus 19; type: functional; details: Aspergillus flavus; read-out: MIC; method in brief: as §2
Candida parapsilosis [26] = assay: Evaluation of In vitro antifungal activity against Candida parapsilosis ATCC 22019 by broth macro dilution method; type: functional; details: Lodderomyces parapsilosis; method in brief: as §1
Candida tropicalis = assay: Evaluation of In vitro antifungal activity against Candida tropicalis 50 by broth macro dilution method; type: functional; method in brief: as §1
Candida parapsilosis [27] = assay: Evaluation of In vitro antifungal activity against Candida parapsilosis C74 by broth macro dilution method; type: functional; details: Lodderomyces parapsilosis; method in brief: as §1
Mus sp. [28] = assay: In vivo evaluation of % survival rate after peroral administration on 9th day at dose 1 mg/kg; type: functional; details: Mus sp., po
Rattus norvegicus = assay: In vivo evaluation of antifungal activity against vaginal candidosis in rat at dose 0.25 mg/kg on 15th day; type: functional
Method in brief: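 Groups of 10 female Wistar rats given estradiol 25 mg/kg sc on day -5, infected intravaginally with C. albicans by sterile swab on day 0; infection confirmed on day 3 by swab culture (TSB, then Sabouraud agar). Oral dosing once daily on days 3, 4, 5; vehicle controls. Vaginal swabs cultured on days 10 and 15; read-out % cured (culture-negative).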

Kluyveromyces marxianus [29] = assay: Evaluation of In vitro antifungal activity against Candida pseudotropicalis ATCC 28838 by broth macro dilution method; type: functional; method in brief: as §1
[30] = system: Meyerozyma guilliermondii; assay: In vitro evaluation of minimum inhibitory concentration against Candida guilliermondii 26; type: functional; details: Meyerozyma guilliermondii; read-out: MIC; method in brief: as §2
Candida albicans [31] = assay: Evaluation of In vitro antifungal activity against Candida albicans C52 by broth macro dilution method; type: functional; method in brief: as §1

OC(Cn1cncn1)(Cn1cncn1)c1ccc(F)cc1F [FLUCONAZOLE]
survival at 0.5 mg/kg (Mus sp. [1]): 100% | MIC (Candida albicans [2]): 0.5 µg/mL (≈ 1.63 µM) | MFC (Cryptococcus neoformans [3]): > 64 µg/mL | MIC (Cryptococcus neoformans [3]): 8 µg/mL (≈ 26.1 µM) | MFC (Pichia kudriavzevii [4]): > 64 µg/mL | MIC (Pichia kudriavzevii [4]): 32 µg/mL (≈ 104 µM) | MFC (Candida parapsilosis [5]): > 64 µg/mL | MIC (Candida parapsilosis [5]): 2 µg/mL (≈ 6.53 µM) | MFC (Candida albicans [6]): > 64 µg/mL | MIC (Candida albicans [6]): 0.25 µg/mL (≈ 0.816 µM) | survival at 0.5 mg/kg (Mus sp. [7]): 10% | MFC (Candida albicans [8]): > 64 µg/mL | MIC (Candida albicans [8]): 1 µg/mL (≈ 3.27 µM) | survival at 0.5 mg/kg (Mus musculus): 20% | MFC (Candida albicans [9]): > 64 µg/mL | MIC (Candida albicans [9]): 0.5 µg/mL (≈ 1.63 µM) | MFC (Candida albicans [10]): > 64 µg/mL | MIC (Candida albicans [10]): 2 µg/mL (≈ 6.53 µM) | MIC (Trichophyton benhamiae): > 80 µg/mL | MFC (Candida albicans [11]): > 64 µg/mL | MIC (Candida albicans [11]): 0.25 µg/mL (≈ 0.816 µM) | MIC (Nannizzia gypsea): > 80 µg/mL | MFC (Cryptococcus neoformans [12]): 1 µg/mL (≈ 3.27 µM) | MIC (Cryptococcus neoformans [12]): 0.5 µg/mL (≈ 1.63 µM) | MIC (Kluyveromyces marxianus [13]): 0.5 µg/mL (≈ 1.63 µM) | MFC (Pichia kudriavzevii [14]): > 64 µg/mL | MIC (Pichia kudriavzevii [14]): 64 µg/mL (≈ 209 µM) | MIC (Aspergillus fumigatus): > 80 µg/mL | MFC (Candida parapsilosis [15]): > 64 µg/mL | MIC (Candida parapsilosis [15]): 1 µg/mL (≈ 3.27 µM) | survival at 1 mg/kg (Mus sp. [16]): 52% | MIC (Candida albicans [17]): 40 µg/mL (≈ 131 µM) | MIC (Aspergillus niger): > 80 µg/mL | MIC (Pichia kudriavzevii [18]): > 80 µg/mL | MIC (Microsporum canis): > 80 µg/mL | survival at 1 mg/kg (Mus sp. [19]): 100% | MIC [20]: 8 µg/mL (≈ 26.1 µM) | MIC (Trichophyton rubrum): > 80 µg/mL | survival at 0.5 mg/kg (Mus sp. [21]): 90% | survival at 1 mg/kg (Mus sp. [22]): 96% | MFC (Candida albicans [23]): > 64 µg/mL | MIC (Candida parapsilosis [24]): 20 µg/mL (≈ 65.3 µM) | MFC (Candida parapsilosis [25]): > 64 µg/mL | MIC (Candida parapsilosis [25]): 1 µg/mL (≈ 3.27 µM) | MFC (Nakaseomyces glabratus): > 64 µg/mL | MIC (Nakaseomyces glabratus): 32 µg/mL (≈ 104 µM) | MIC (Aspergillus flavus): > 80 µg/mL | MFC (Candida parapsilosis [26]): > 64 µg/mL | MIC (Candida parapsilosis [26]): 4 µg/mL (≈ 13.1 µM) | MFC (Candida tropicalis): > 64 µg/mL | MIC (Candida tropicalis): 8 µg/mL (≈ 26.1 µM) | MFC (Candida parapsilosis [27]): 2 µg/mL (≈ 6.53 µM) | MIC (Candida parapsilosis [27]): 0.25 µg/mL (≈ 0.816 µM) | survival at 1 mg/kg (Mus sp. [28]): 6% | Cure rate (Rattus norvegicus): 25% | MFC (Kluyveromyces marxianus [29]): 32 µg/mL (≈ 104 µM) | MIC [30]: 10 µg/mL (≈ 32.7 µM) | MFC (Candida albicans [31]): > 64 µg/mL | MIC (Candida albicans [31]): 0.25 µg/mL (≈ 0.816 µM)
